# Screens from PubChem BioAssay.
# MDM2 E3 inh: inhibitors of human Mdm2 E3 ubiquitin ligase | cell-based MDM2 ubiquitination luciferase reporter, 2 h; 0 = plate control, 100 = twice control, blank-subtracted | signal enhancement, % at 5 µM | hit rate 0.11% among 210,000 | AID 1230;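 active = signal enhancement of 30% or more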;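 also: luminescence tracks abundance of the self-degrading MDM2-luciferase fusion protein; higher signal means inhibition of MDM2 E3 ligase activity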
#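 Timing – 2 h compound exposure at 37 °C · Assay system – mammalian cells stably expressing self-ubiquitinating, self-degrading MDM2 E3–luciferase fusion · Amount – 2000 cells seeded into each well · Measure – % luminescence enhancement versus blank-corrected plate control mean · Measured by – SteadyLite luminescence, 15 min reagent step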
# HSV augment: HSV replication enhancement; HSV replication augmentation in cells, fold increase; maximum fold increase; hit rate 0.005% among 220,000; AID 1956; in the data active = maximum fold increase above about 1.5; tested in PC3 cells
# HSF-1 act: increases HSF-1 driven luciferase reporter signal. hit rate 1.7% among 300,000. NIH3T3-HGL HSF-1 luciferase reporter, MG132, 8 h; 100% = twice DMSO control signal. activation, % at 9 µM;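 active = mean replicate activation of at least 50% with a set share of replicates each reaching 50%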;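 also: 0% = median of the neutral control wells and 100% = twice that signal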
# Hsp70 activator: switches on Hsp70 transcription. activation, % at 10 µM. hit rate 0.04% among 200,000. HeLa Hsp70 promoter luciferase reporter, luminescence; scaled: vehicle 0, proteasome-inhibitor control 100%;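 active = activation above the mean across all tested compounds plus 3 SD, cutoff set per campaign, cut at about 5.5% in these data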;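 also: 100% = MG132 at 30 µM as the positive control and 0% = DMSO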
# Rad51 HR inh: Rad51 (human) homologous recombination inhibition. Q06609. hRad51 DNA strand exchange, fluorescence dequenching. inhibition, % at 10 µM. hit rate 0.085% among 200,000. AID 1385;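 active = inhibition above 40% at the single screening dose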;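 also: 0% = DMSO control wells and 100% = blanks with heterologous ssDNA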
# Target sequence (Q06609 whole entry, looked up): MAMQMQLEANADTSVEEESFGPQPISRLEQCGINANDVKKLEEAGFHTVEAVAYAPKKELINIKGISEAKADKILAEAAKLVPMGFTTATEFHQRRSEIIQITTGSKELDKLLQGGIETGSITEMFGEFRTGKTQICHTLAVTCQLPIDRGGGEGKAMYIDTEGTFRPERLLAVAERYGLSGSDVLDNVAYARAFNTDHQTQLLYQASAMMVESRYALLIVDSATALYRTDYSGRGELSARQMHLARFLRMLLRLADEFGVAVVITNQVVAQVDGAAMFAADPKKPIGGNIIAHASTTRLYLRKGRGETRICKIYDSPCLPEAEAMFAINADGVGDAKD
#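 Material: Human Rad51 nucleoprotein filaments preassembled on unlabelled ssDNA | Also added: Labelled 47-mer dsDNA for strand exchange | Dosing: Single dose, 10 µM final compound | Schedule: 30-min compound preincubation and 15-min exchange, both room temperature | Technique: Fluorescence dequenching at 485/520 nm | Measure: Percent inhibition relative to plate controls and blanks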
# HSF1 inh: HSF1 inhibition; hit rate 0.77% among 300,000; NIH3T3-HGL HSE-luciferase, MG132-induced, luminescence 8 h; active compounds read low; activity change, negative = inhibition, % at 7.5 µM (by protocol);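 active = more than half of replicate wells show activity change below -50%, luminescence cut by over half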;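 also: luciferase reports HSF-1 transcriptional activity via heat shock element; 0% = median of DMSO wells and -100% = zero luminescence signal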
# * hit, by the source's call; i = inactive; x = not tested or not shown. Most compounds without a hit are left out; they make up all but 2.6% or so of the library.
SMILES,MDM2 E3 inh,HSV augment,HSF-1 act,Hsp70 activator,Rad51 HR inh,HSF1 inh
COc1cc(C(=O)OCC(=O)NC2CCCC2)cc(OC)c1OC,x,x,11,x,x,1
Cn1c(=O)n(CCOc2ccc([N+](=O)[O-])cc2)c2ccccc21,-89,i,17,x,-7,18
CCN(CC)CC(O)CN1C(=O)NC(C)(C)C1=O (configuration not stated),7,i,1,0,7,-14
COc1ccc(/C=N/Nc2cc(C)nc3ccc(Br)cc23)cc1,x,x,59*,x,x,7
Cc1ccc(SCc2cn3cc(Cl)ccc3n2)cc1,-10,i,54*,x,x,22
CCCCNC(=S)NNc1c(Cl)cc(Cl)cc1Cl,-17,i,-78,0,-5,-72*
CCOC(=O)c1ccc(N=c2sc(C(=O)OC)cc(=O)n2CCCN2CCOCC2)cc1,-12,i,45,0,1,29
c1ccc(-n2cc(CN3CCCC3)c(-c3ccc4c(c3)OCO4)n2)cc1,2,i,55*,0,1,37
CCOC(=O)CC(=O)CSCC(=O)Nc1ccc(C)cc1,-11,i,86*,0,1,40
O=c1[nH]n(Cc2ccccc2)c2ccccc12,x,x,-5,x,x,-4
O=C(Nc1ccc(F)cc1)c1cc(-c2ccncc2)nc2c(Cl)cccc12,x,x,3,x,x,-2
O=C(Nc1ccc(Cc2nc3ccccc3s2)cc1)c1ccncc1,x,x,0,x,x,-1
Cc1ccc(C(C(=O)NCC2CCCO2)N(C(=O)c2snc(C(N)=O)c2N)c2ccc3c(c2)OCCO3)cc1 (configuration not stated),x,x,-4,x,x,-4
COC(=O)Cn1c2ccc(OC)cc2c2nc(C)sc21,-13,i,88*,x,-1,33
Cc1occc1C(=O)Nc1ccc(OCc2ccccc2)cc1,-16,i,56*,0,2,39
O=C1CSC(c2cn(-c3ccccc3)nc2-c2cc3ccccc3oc2=O)N1Cc1ccccc1 (configuration not stated),-13,i,15,-1,-5,12
FC(F)(F)c1ccc(Cl)c(N/N=C/c2ccc(N3CCOCC3)s2)c1,-3,i,-10,-1,-17,-1
N#Cc1cnc(Nc2ccc(F)cc2)nc1N,-5,i,72*,x,14,31
COc1ccc(Nc2cc(Nc3cccc(OC)c3)ncn2)cc1,x,x,45,x,x,21
Cc1cc(C)c2cc(CN(Cc3ccco3)C(=S)NCC3CCCO3)c(=O)[nH]c2c1 (configuration not stated),9,i,299*,0,-2,193
Cn1ncc(Cl)c1C(=O)N1CCN(S(=O)(=O)c2ccc(Cl)s2)CC1,x,x,-17,x,x,-1
Cc1nonc1NC(=O)CSc1nc(CCC2CCCC2)nc2ccccc12,x,i,8,x,4,10
CCOc1ncccc1C(=O)Nc1ccc2nc(C)sc2c1,x,x,9,x,x,3
Cc1ccc(O)c(-c2cc(-c3ccccc3C)[nH]n2)c1,-21,x,162*,0,x,123
CCOC(=O)c1cnc2c(-c3ccccc3)c(C)nn2c1N,-25,i,12,0,-1,-1
SMILES,MDM2 E3 inh,HSV augment,HSF-1 act,Hsp70 activator,Rad51 HR inh,HSF1 inh
O=C(NCCC1CCCCN1S(=O)(=O)c1ccc(F)cc1)C(=O)NCC1CCCO1 (configuration not stated),x,x,-30,x,x,-12
NC(=O)COC(=O)c1cc(=O)[nH]c2ccccc12,-8,i,-71,x,14,-62*
CC(C)(C)NS(=O)(=O)c1ccc(C(=O)Nc2ccc3c(c2)OCO3)cc1,x,x,24,x,x,7
COc1ccc(NC(=S)N2CCc3ccccc3C2)cc1,x,i,61*,0,x,28
COc1cc(C(O)P(=O)(OC2CCCCC2)c2ccc(N(C)C)cc2)cc(OC)c1OC (configuration not stated),0,i,57*,0,3,28
O=C(COC(=O)c1ccccc1Nc1ccc(SC(F)F)cc1)NCc1ccco1,-10,i,33,0,9,22
NC(=O)c1c(NC(=O)C2CCCO2)sc2c1CCCC2 (configuration not stated),34*,i,42,0,-7,-4
